Data as given in ChEMBL document CHEMBL1127523, “Design and synthesis of side-chain conformationally restricted phenylalanines and their use for structure-activity studies on tachykinin NK-1 receptor” (J Med Chem, 1994).

Legend:
Substance-K receptor = molecular target: T1, Substance-K receptor (Rattus norvegicus, UniProt P16610); assay: Concentration required to inhibit the specific binding of [3H]NKA to Neurokinin-2 (NK-2) receptor in rat duodenum membranes
T1 sequence (P16610 whole entry): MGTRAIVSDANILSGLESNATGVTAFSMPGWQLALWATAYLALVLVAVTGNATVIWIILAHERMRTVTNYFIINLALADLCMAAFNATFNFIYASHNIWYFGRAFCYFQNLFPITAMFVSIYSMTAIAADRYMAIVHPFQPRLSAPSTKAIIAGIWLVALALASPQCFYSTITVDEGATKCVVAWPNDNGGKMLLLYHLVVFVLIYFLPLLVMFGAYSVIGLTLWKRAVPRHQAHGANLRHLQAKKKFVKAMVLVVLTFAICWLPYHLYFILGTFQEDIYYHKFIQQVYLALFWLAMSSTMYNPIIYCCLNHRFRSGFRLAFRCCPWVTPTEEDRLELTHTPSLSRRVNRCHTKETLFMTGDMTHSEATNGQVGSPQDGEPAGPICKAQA

Substance-P receptor = Substance-P receptor (Rattus norvegicus, UniProt P14600); assay: Concentration required to inhibit the specific binding of [125I]BH-SP to Neurokinin-1 (NK-1) receptor in rat brain synaptosomes; type: subcellular
Neuromedin-K receptor = molecular target: T2, Neuromedin-K receptor (Rattus norvegicus, UniProt P16177); assay: Concentration required to inhibit the specific binding of [125I]BH-ELE to Neurokinin-3 (NK-3) receptor in rat brain synaptosomes; type: subcellular
T2 sequence (P16177 whole entry): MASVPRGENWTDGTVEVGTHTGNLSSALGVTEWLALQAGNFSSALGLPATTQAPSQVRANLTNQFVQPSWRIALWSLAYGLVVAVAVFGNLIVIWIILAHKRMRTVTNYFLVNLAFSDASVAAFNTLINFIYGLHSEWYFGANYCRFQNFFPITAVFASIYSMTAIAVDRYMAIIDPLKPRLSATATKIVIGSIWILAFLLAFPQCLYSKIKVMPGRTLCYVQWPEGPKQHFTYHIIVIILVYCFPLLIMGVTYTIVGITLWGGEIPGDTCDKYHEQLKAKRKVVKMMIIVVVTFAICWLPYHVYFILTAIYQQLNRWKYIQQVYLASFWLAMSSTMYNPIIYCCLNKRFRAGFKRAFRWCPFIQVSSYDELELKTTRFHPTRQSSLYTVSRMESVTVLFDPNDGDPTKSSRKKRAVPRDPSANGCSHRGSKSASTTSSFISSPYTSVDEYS
Outline: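 Rat brain synaptosomes in Krebs-Ringer phosphate buffer with BSA, bacitracin and glucose. Incubated 15 min at 20 °C with 40 pM [125I]BHELE and increasing peptide concentrations, gamma counted. Triplicates, two to eight independent experiments; nonspecific binding defined with eledoisin 10⁻⁶ M. IC50 estimated from Hill plots of titration curves.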

Cavia porcellus = organism: Cavia porcellus; assay: Effective concentration required for its inhibition of nonspecific binding to guinea pig ileal membranes; type: functional

Chain of Substance-P receptor (P14600 whole entry): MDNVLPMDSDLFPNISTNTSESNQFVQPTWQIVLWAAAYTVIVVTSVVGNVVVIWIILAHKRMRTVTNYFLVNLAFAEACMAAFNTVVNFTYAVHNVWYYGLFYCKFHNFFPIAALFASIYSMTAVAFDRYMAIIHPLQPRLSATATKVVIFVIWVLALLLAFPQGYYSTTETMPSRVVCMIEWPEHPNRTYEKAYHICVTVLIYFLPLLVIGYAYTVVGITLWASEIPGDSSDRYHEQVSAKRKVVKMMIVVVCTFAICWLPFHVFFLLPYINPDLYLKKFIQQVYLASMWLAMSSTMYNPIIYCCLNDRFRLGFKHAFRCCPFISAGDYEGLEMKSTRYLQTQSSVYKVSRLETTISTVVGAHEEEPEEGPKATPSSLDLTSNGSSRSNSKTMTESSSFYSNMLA

Structure (SMILES) | IC50 (Substance-K receptor) [nM] | IC50 (Substance-P receptor) [nM] | IC50 (Neuromedin-K receptor) [nM] | EC50 (Cavia porcellus) [nM]
CSCC[C@H](NC(=O)[C@H](CC(C)C)NC(=O)CNC(=O)[C@H](Cc1ccccc1)NC(=O)[C@H](NC(=O)[C@H](CCC(N)=O)NC(=O)[C@H](CCC(N)=O)NC(=O)[C@@H]1CCCN1C(=O)[C@H](CCCCN)NC(=O)[C@@H]1CCCN1C(=O)[C@@H](N)CCCN=C(N)N)C1Cc2ccccc2C1)C(N)=O | 3900 | 2800 | > 10000 | 4170
CSCC[C@H](NC(=O)[C@H](CC(C)C)NC(=O)[C@@H]1CCCN1C(=O)[C@H](Cc1ccccc1)NC(=O)[C@H](Cc1ccccc1)NC(=O)[C@H](CCC(N)=O)NC(=O)[C@H](CCC(N)=O)NC(=O)[C@@H]1CCCN1C(=O)[C@H](CCCCN)NC(=O)[C@@H]1CCCN1C(=O)[C@@H](N)CCCN=C(N)N)C(N)=O | > 10000 | 2.9 | > 10000 | 2
CSCC[C@H](NC(=O)[C@H](CC(C)C)NC(=O)CNC(=O)[C@@H]1Cc2ccccc2CN1C(=O)[C@H](Cc1ccccc1)NC(=O)[C@H](CCC(N)=O)NC(=O)[C@H](CCC(N)=O)NC(=O)[C@@H]1CCCN1C(=O)[C@H](CCCCN)NC(=O)[C@@H]1CCCN1C(=O)[C@@H](N)CCCN=C(N)N)C(N)=O | 18000 | 1200 | 20000 | –
CSCC[C@H](NC(=O)[C@H](CC(C)C)NC(=O)CNC(=O)[C@H](Cc1ccccc1)NC(=O)/C(=C/c1ccccc1)NC(=O)[C@H](CCC(N)=O)NC(=O)[C@H](CCC(N)=O)NC(=O)[C@@H]1CCCN1C(=O)[C@H](CCCCN)NC(=O)[C@@H]1CCCN1C(=O)[C@@H](N)CCCN=C(N)N)C(N)=O | 4900 | – | > 10000 | 3100
CSCC[C@H](NC(=O)[C@H](CC(C)C)NC(=O)CNC(=O)[C@@H](NC(=O)[C@H](Cc1ccccc1)NC(=O)[C@H](CCC(N)=O)NC(=O)[C@H](CCC(N)=O)NC(=O)[C@@H]1CCCN1C(=O)[C@H](CCCCN)NC(=O)[C@@H]1CCCN1C(=O)[C@@H](N)CCCN=C(N)N)C1c2ccccc2-c2ccccc21)C(N)=O | – | – | – | 5.7
CSCC[C@H](NC(=O)[C@H](CC(C)C)NC(=O)CNC(=O)[C@@H](NC(=O)[C@H](Cc1ccccc1)NC(=O)[C@H](CCC(N)=O)NC(=O)[C@H](CCC(N)=O)NC(=O)[C@@H]1CCCN1C(=O)[C@H](CCCCN)NC(=O)[C@@H]1CCCN1C(=O)[C@@H](N)CCCN=C(N)N)C(C)(C)SC)C(N)=O | – | – | – | 1.7
CSCC[C@H](NC(=O)[C@H](CC(C)C)NC(=O)CNC(=O)[C@H](Cc1ccccc1)NC(=O)[C@@H](NC(=O)[C@H](CCC(N)=O)NC(=O)[C@H](CCC(N)=O)NC(=O)[C@@H]1CCCN1C(=O)[C@H](CCCCN)NC(=O)[C@@H]1CCCN1C(=O)[C@@H](N)CCCN=C(N)N)C(c1ccccc1)c1ccccc1)C(N)=O | – | – | – | 226
CSCC[C@H](NC(=O)[C@H](CC(C)C)NC(=O)CNC(=O)[C@H](Cc1ccccc1)NC(=O)[C@@H](NC(=O)[C@H](CCC(N)=O)NC(=O)[C@H](CCC(N)=O)NC(=O)[C@@H]1CCCN1C(=O)[C@H](CCCCN)NC(=O)[C@@H]1CCCN1C(=O)[C@@H](N)CCCNC(=N)N)C(c1ccccc1)c1ccccc1)C(N)=O | 3600 | 1300 | 17000 | –

More lines, in order of falling IC50 (Neuromedin-K receptor), values ahead:

IC50 (Substance-K receptor) [nM] | IC50 (Substance-P receptor) [nM] | IC50 (Neuromedin-K receptor) [nM] | EC50 (Cavia porcellus) [nM] | Structure (SMILES)
950 | – | 11700 | 8.4 | CSCC[C@H](NC(=O)[C@H](CC(C)C)NC(=O)CNC(=O)[C@H](Cc1ccccc1)NC(=O)/C(=C\c1ccccc1)NC(=O)[C@H](CCC(N)=O)NC(=O)[C@H](CCC(N)=O)NC(=O)[C@@H]1CCCN1C(=O)[C@H](CCCCN)NC(=O)[C@@H]1CCCN1C(=O)[C@@H](N)CCCN=C(N)N)C(N)=O
– | 2700 | 7400 | – | CSCC[C@H](NC(=O)[C@H](CC(C)C)NC(=O)CNC(=O)[C@H](Cc1ccccc1)NC(=O)[C@H](CCSC)NC(=O)[C@H](CCC(N)=O)NC(=O)[C@H](CCC(N)=O)NC(=O)[C@@H]1CCCN1C(=O)[C@H](CCCCN)NC(=O)[C@@H]1CCCN1C(=O)[C@@H](N)CCCNC(=N)N)C(N)=O
670 | 500 | 2200 | – | CSCC[C@H](NC(=O)[C@H](CC(C)C)NC(=O)CNC(=O)[C@@H](NC(=O)[C@H](Cc1ccccc1)NC(=O)[C@H](CCC(N)=O)NC(=O)[C@H](CCC(N)=O)NC(=O)[C@@H]1CCCN1C(=O)[C@H](CCCCN)NC(=O)[C@@H]1CCCN1C(=O)[C@@H](N)CCCNC(=N)N)C(c1ccccc1)c1ccccc1)C(N)=O
520 | 2400 | 1900 | – | CSCC[C@H](NC(=O)[C@H](CC(C)C)NC(=O)CNC(=O)[C@H](Cc1ccccc1)NC(=O)[C@@H]1Cc2ccccc2CN1C(=O)[C@H](CCC(N)=O)NC(=O)[C@H](CCC(N)=O)NC(=O)[C@@H]1CCCN1C(=O)[C@H](CCCCN)NC(=O)[C@@H]1CCCN1C(=O)[C@@H](N)CCCN=C(N)N)C(N)=O
– | 18 | 1200 | – | CSCC[C@H](NC(=O)[C@H](CC(C)C)NC(=O)CNC(=O)[C@H](CCSC)NC(=O)[C@H](Cc1ccccc1)NC(=O)[C@H](CCC(N)=O)NC(=O)[C@H](CCC(N)=O)NC(=O)[C@@H]1CCCN1C(=O)[C@H](CCCCN)NC(=O)[C@@H]1CCCN1C(=O)[C@@H](N)CCCNC(=N)N)C(N)=O
160 | 7.84 | 190 | 1.1 | CSCC[C@H](NC(=O)[C@H](CC(C)C)NC(=O)CNC(=O)[C@@H](NC(=O)[C@H](Cc1ccccc1)NC(=O)[C@H](CCC(N)=O)NC(=O)[C@H](CCC(N)=O)NC(=O)[C@@H]1CCCN1C(=O)[C@H](CCCCN)NC(=O)[C@@H]1CCCN1C(=O)[C@@H](N)CCCN=C(N)N)C(C)(C)S(C)(=O)=O)C(N)=O
68 | 2.4 | 170 | – | CSCC[C@H](NC(=O)[C@H](CC(C)C)NC(=O)CNC(=O)[C@@H](NC(=O)[C@H](Cc1ccccc1)NC(=O)[C@H](CCC(N)=O)NC(=O)[C@H](CCC(N)=O)NC(=O)[C@@H]1CCCN1C(=O)[C@H](CCCCN)NC(=O)[C@@H]1CCCN1C(=O)[C@@H](N)CCCNC(=N)N)C(C)(C)SC)C(N)=O
– | – | 130 | – | CSCC[C@H](NC(=O)[C@H](CC(C)C)NC(=O)CNC(=O)[C@H](Cc1ccccc1)NC(=O)[C@H](Cc1ccccc1)NC(=O)[C@H](CCC(N)=O)NC(=O)[C@H](CCC(N)=O)NC(=O)[C@@H]1CCCN1C(=O)[C@H](CCCCN)NC(=O)[C@@H]1CCCN1C(=O)[C@@H](N)CCCN=C(N)N)C(N)=O [SUBSTANCE P]
29 | 0.6 | 110 | – | CSCC[C@H](NC(=O)[C@H](CC(C)C)NC(=O)CNC(=O)[C@@H](NC(=O)[C@H](Cc1ccccc1)NC(=O)[C@H](CCC(N)=O)NC(=O)[C@H](CCC(N)=O)NC(=O)[C@@H]1CCCN1C(=O)[C@H](CCCCN)NC(=O)[C@@H]1CCCN1C(=O)[C@@H](N)CCCNC(=N)N)[C@H]1CCc2cc3ccccc3cc21)C(N)=O
41 | 2.5 | 91 | – | CSCC[C@H](NC(=O)[C@H](CC(C)C)NC(=O)CNC(=O)[C@@H](NC(=O)[C@H](Cc1ccccc1)NC(=O)[C@H](CCC(N)=O)NC(=O)[C@H](CCC(N)=O)NC(=O)[C@@H]1CCCN1C(=O)[C@H](CCCCN)NC(=O)[C@@H]1CCCN1C(=O)[C@@H](N)CCCNC(=N)N)C1c2ccccc2-c2ccccc21)C(N)=O
9 | 2.6 | 65 | 2.5 | CSCC[C@H](NC(=O)[C@H](CC(C)C)NC(=O)CNC(=O)[C@@H](NC(=O)[C@H](Cc1ccccc1)NC(=O)[C@H](CCC(N)=O)NC(=O)[C@H](CCC(N)=O)NC(=O)[C@@H]1CCCN1C(=O)[C@H](CCCCN)NC(=O)[C@@H]1CCCN1C(=O)[C@@H](N)CCCN=C(N)N)C(C)(C)C)C(N)=O
